Results on 10 compounds are retold here after ChEMBL document CHEMBL1811783, “Positive GABA(A) receptor modulators from Acorus calamus and structural analysis of (+)-dioxosarcoguaiacol by 1D and 2D NMR and molecular modeling” (J Nat Prod, 2011).

What all share (type): cell-based
Assay [1] concerns Oocyte. Briefly: Allosteric modulation of rat gamma-aminobutyric acid receptor A alpha1beta2gamma2S expressed in Xenopus oocytes assessed as potentiation of GABA-mediated chloride current at 0.1 to 1000 uM after 20 secs by voltage clamp assay. The method, boiled down: (§1)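 Rat α1β2γ2S cRNAs (1:1:10) injected into collagenase-defolliculated Xenopus oocytes, stored at 18 °C, recorded days 1–5. Two-microelectrode voltage clamp at −70 mV in 90 mM NaCl/1 mM KCl/1 mM MgCl2/1 mM CaCl2/5 mM HEPES pH 7.4. Compounds at 0.1–1000 μM co-applied by fast perfusion with GABA at EC5–10, determined from a 0.1 μM–1 mM GABA concentration–response. Read-out: IGABA potentiation.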

The nature of assay [2]: Allosteric modulation of rat gamma-aminobutyric acid receptor A alpha1beta2gamma2S expressed in Xenopus oocytes assessed as potentiation of GABA-mediated chloride current after 20 secs by voltage clamp assay. To be noted: Oocyte. A digest of the protocol:
as §1

Assay [3] has as its system Oocyte. As to the kind of experiment: Allosteric modulation of gamma-aminobutyric acid receptor A alpha1beta2gamma2S expressed in Xenopus oocytes assessed as potentiation of GABA-mediated chloride current at 1 uM by voltage clamp assay. The method, boiled down: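 Rat α1β2γ2S cRNAs (1:1:10) injected into collagenase-defolliculated oocytes, stored at 18 °C, recorded days 1–5. Two-microelectrode voltage clamp at −70 mV in HEPES-buffered bath (pH 7.4). Compound in bath solution with GABA EC5–10 (from a 0.1 μM–1 mM GABA concentration–response) applied by automated fast perfusion at 300 μL/s. Read-out is IGABA potentiation.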

In general, Emax refers to the size of the effect at its maximum, as opposed to the concentration needed. As usually defined, the EC50 is the midpoint of the concentration-response curve.

As for `C[C@@H]1CCC2=C1C=C1C(C)(C)OO[C@@]1(O)C[C@H]2C`, in the assay with Oocyte [1], the Emax was 588%. Also, the EC50 in assay [2] was determined as 65.3 µM. On to `CC1=CC[C@]2(CC1=O)[C@@H](C)CC[C@H]2C(C)C`, for which, in the assay on Oocyte [1], the Emax came to 241%. Besides, the EC50 in assay [2] turned out to be 34 µM.

In the case of `Cc1nnc2n1-c1ccc(Cl)cc1C(c1ccccc1Cl)=NC2`, the Activity with Oocyte [3] was found to be 253%. In the case of `C=C[C@]1(C)CC[C@@H](C(C)C)C(=O)C1=C(C)C`, the Emax in the assay on Oocyte [1] amounted to 164%. For the same compound, the EC50 in assay [2] was 109 µM.

With `C=C1CC/C=C(\C)CC[C@@H](C(C)C)C(=O)C1`, in the assay with Oocyte [1], the Emax came out at 886%. Also, in assay [2], the EC50 worked out at 135 µM. Turning to `CC1=C2[C@H](/C=C(\C)C(=O)O)CC[C@@H](C)[C@H]2CC1`, in the assay with Oocyte [3], the Activity stood at 400%. As to `C=C[C@]1(C)CC[C@@H](C(C)C)C(=O)[C@H]1C(=C)C`, the Emax with Oocyte [1] turned out to be 669%. For the same compound, in assay [2], the EC50 worked out at 64.8 µM. As for `Cc1ncc2n1-c1ccc(Cl)cc1C(c1ccccc1F)=NC2`, the Activity with Oocyte [3] was found to be 342%.

As to `C/C=C\c1cc(OC)c(OC)cc1OC` [CIS-ASARONE], the Emax in the assay with Oocyte [1] came out at 1200%. The EC50 in assay [2] came to 172 µM. Turning to `CCc1cc2c(s1)N(C)C(=O)CN=C2c1ccccc1Cl`, the Activity in the assay on Oocyte [3] was determined as 260%.
